Laboratory results reported in ChEMBL document CHEMBL1153576, “Novel ureas and thioureas of 15-membered azalides with antibacterial activity against key respiratory pathogens” (Eur J Med Chem, 2009).
Converted amounts (≈) assume the structure as drawn.

Tests used:
Staphylococcus aureus = assay: Antibacterial activity against Staphylococcus aureus ATCC 29213 after 16 to 22 hrs by broth microdilution method; type: functional
How it was run: (§1)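 Broth microdilution per the CLSI approved standard (sixth edition), using two-fold serial dilutions of compound in Mueller–Hinton broth. Stocks at 5 mg/ml in DMF. Inoculum came from a direct colony suspension adjusted by turbidity to about 5 × 10⁴ CFU/well final. Trays were incubated at 35 °C for 16–22 h. MIC is the lowest concentration completely inhibiting growth (99% inhibition).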

Streptococcus pneumoniae [1] = assay: Antibacterial activity against erythromycin-susceptible Streptococcus pneumoniae after 16 to 22 hrs by broth microdilution method; type: functional
How it was run: (§2)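 Streptococci tested by CLSI broth microdilution in Mueller–Hinton broth with 5% horse serum, using two-fold serial dilutions. Compounds were dissolved in DMF at 5 mg/ml (stock). Inoculum was a turbidity-adjusted direct colony suspension giving about 5 × 10⁴ CFU/well. Trays were held at 35 °C for 16–22 h. MIC is the lowest concentration completely inhibiting growth (99%).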

Streptococcus pneumoniae [2] = assay: Antibacterial activity against efflux-mediated macrolide-resistant Streptococcus pneumoniae after 16 to 22 hrs by broth microdilution method; type: functional
How it was run: (§3)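 Two-fold serial dilutions in microdilution trays, following the CLSI dilution standard for aerobic bacteria. Medium was Mueller–Hinton broth with 5% horse serum for streptococci. Stocks were made at 5 mg/ml in DMF. Inoculum came from a direct colony suspension adjusted by turbidity to about 5 × 10⁴ CFU/well final. Incubation was at 35 °C for 16–22 h. MIC is the lowest concentration completely inhibiting growth (99% inhibition).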

Streptococcus pneumoniae [3] = assay: Antibacterial activity against constitutive macrolide-lincosamide-streptogramin-resistant Streptococcus pneumoniae after 16 to 22 hrs by broth microdilution method; type: functional; how it was run: as §3
Streptococcus pyogenes [4] = assay: Antibacterial activity against erythromycin-susceptible Streptococcus pyogenes after 16 to 22 hrs by broth microdilution method; type: functional; how it was run: as §2
Streptococcus pyogenes [5] = assay: Antibacterial activity against inducible macrolide-lincosamide-streptogramin-resistant Streptococcus pyogenes 16 to 22 hrs by broth microdilution method; type: functional; how it was run: as §3
Streptococcus pyogenes [6] = assay: Antibacterial activity against efflux-mediated macrolide-resistance Streptococcus pyogenes after 16 to 22 hrs by broth microdilution method; type: functional; how it was run: as §3
Moraxella catarrhalis = assay: Antibacterial activity against Moraxella catarrhalis ATCC 23246 after 16 to 22 hrs by broth dilution method; type: functional; how it was run: as §1
Haemophilus influenzae = assay: Antibacterial activity against Haemophilus influenzae ATCC 49247 after 16 to 22 hrs by broth dilution method; type: functional
How it was run: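 Microdilution trays following the CLSI standard, with two-fold serial dilutions in supplemented broth suited to H. influenzae. DMF stocks at 5 mg/ml. Inoculum prepared from a turbidity-adjusted direct colony suspension to about 5 × 10⁴ CFU/well final. Incubated at 35 °C for 16–22 h. MIC is the lowest concentration giving complete (99%) growth inhibition.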

Enterococcus faecalis = assay: Antibacterial activity against Enterococcus faecalis ATCC 29212 after 16 to 22 hrs by broth dilution method; type: functional; how it was run: as §1
Escherichia coli = assay: Antibacterial activity against Escherichia coli ATCC 25922 after 16 to 22 hrs by broth dilution method; type: functional; how it was run: as §1
[7] = Chemical stability in 0.01 M artificial gastric juice assessed as half life at 37 degC; type: physicochemical
How it was run: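 Acid degradation followed as pseudo-first-order kinetics. Rate constants came from an exponential fit of reactant concentration versus time, and t1/2 was calculated from k.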

| SMILES | MIC (Staphylococcus aureus) | MIC (Streptococcus pneumoniae [1]) | MIC (Streptococcus pneumoniae [2]) | MIC (Streptococcus pneumoniae [3]) | MIC (Streptococcus pyogenes [4]) | MIC (Streptococcus pyogenes [5]) | MIC (Streptococcus pyogenes [6]) | MIC (Moraxella catarrhalis) | MIC (Haemophilus influenzae) | MIC (Enterococcus faecalis) | MIC (Escherichia coli) | half-life [7] |
| --- | --- | --- | --- | --- | --- | --- | --- | --- | --- | --- | --- | --- |
| CC[C@H]1OC(=O)[C@H](C)[C@@H](O[C@H]2C[C@@](C)(OC)[C@@H](O)[C@H](C)O2)[C@H](C)[C@@H](O[C@@H]2O[C@H](C)C[C@H](N(C)C)[C@H]2O)[C@](C)(O)C[C@@H](C)CN(CCCN(CCC#N)C(=S)NCCCc2ccccc2)[C@H](C)[C@@H](O)[C@]1(C)O | 1 µg/mL (≈ 0.978 µM) | ≤ 0.125 µg/mL | 32 µg/mL (≈ 31.3 µM) | 32 µg/mL (≈ 31.3 µM) | ≤ 0.125 µg/mL | 8 µg/mL (≈ 7.82 µM) | 16 µg/mL (≈ 15.6 µM) | 4 µg/mL (≈ 3.91 µM) | 4 µg/mL (≈ 3.91 µM) | 16 µg/mL (≈ 15.6 µM) | 16 µg/mL (≈ 15.6 µM) |  |
| CC[C@H]1OC(=O)[C@H](C)[C@@H](O[C@H]2C[C@@](C)(OC)[C@@H](O)[C@H](C)O2)[C@H](C)[C@@H](O[C@@H]2O[C@H](C)C[C@H](N(C)C)[C@H]2O)[C@](C)(O)C[C@@H](C)CN(CCCN(CCC#N)C(=S)Nc2ccccc2)[C@H](C)[C@@H](O)[C@]1(C)O | 2 µg/mL (≈ 2.04 µM) | ≤ 0.125 µg/mL | 32 µg/mL (≈ 32.6 µM) | > 64 µg/mL | ≤ 0.125 µg/mL | 32 µg/mL (≈ 32.6 µM) | 32 µg/mL (≈ 32.6 µM) | 4 µg/mL (≈ 4.08 µM) | 16 µg/mL (≈ 16.3 µM) | > 64 µg/mL | > 64 µg/mL |  |
| CC[C@H]1OC(=O)[C@H](C)[C@@H](O[C@H]2C[C@@](C)(OC)[C@@H](O)[C@H](C)O2)[C@H](C)[C@@H](O[C@@H]2O[C@H](C)C[C@H](N(C)C)[C@H]2O)[C@](C)(O)C[C@@H](C)CN(CCCN(CCC#N)C(=O)Nc2cccc3ccccc23)[C@H](C)[C@@H](O)[C@]1(C)O | 1 µg/mL (≈ 0.986 µM) | ≤ 0.125 µg/mL | 16 µg/mL (≈ 15.8 µM) | 64 µg/mL (≈ 63.1 µM) | ≤ 0.125 µg/mL | 8 µg/mL (≈ 7.89 µM) | 8 µg/mL (≈ 7.89 µM) | 0.5 µg/mL (≈ 0.493 µM) | 4 µg/mL (≈ 3.94 µM) | 16 µg/mL (≈ 15.8 µM) | 8 µg/mL (≈ 7.89 µM) | 1.8 h |
| CC[C@H]1OC(=O)[C@H](C)[C@@H](O[C@H]2C[C@@](C)(OC)[C@@H](O)[C@H](C)O2)[C@H](C)[C@@H](O[C@@H]2O[C@H](C)C[C@H](N(C)C)[C@H]2O)[C@](C)(O)C[C@@H](C)CN(CCCN(CCC#N)C(=O)NC(C)c2cccc3ccccc23)[C@H](C)[C@@H](O)[C@]1(C)O (some centres not stated) | 2 µg/mL (≈ 1.92 µM) | ≤ 0.125 µg/mL | 32 µg/mL (≈ 30.7 µM) | 16 µg/mL (≈ 15.3 µM) | ≤ 0.125 µg/mL | 8 µg/mL (≈ 7.67 µM) | 8 µg/mL (≈ 7.67 µM) | 0.5 µg/mL (≈ 0.48 µM) | 2 µg/mL (≈ 1.92 µM) | 16 µg/mL (≈ 15.3 µM) | 32 µg/mL (≈ 30.7 µM) |  |
| CC[C@H]1OC(=O)[C@H](C)[C@@H](O[C@H]2C[C@@](C)(OC)[C@@H](O)[C@H](C)O2)[C@H](C)[C@@H](O[C@@H]2O[C@H](C)C[C@H](N(C)C)[C@H]2O)[C@](C)(O)C[C@@H](C)CN(CCCN(CCC#N)C(=S)Nc2cccc3ccccc23)[C@H](C)[C@@H](O)[C@]1(C)O | 4 µg/mL (≈ 3.88 µM) | ≤ 0.125 µg/mL | 16 µg/mL (≈ 15.5 µM) | 64 µg/mL (≈ 62.1 µM) | ≤ 0.125 µg/mL | 32 µg/mL (≈ 31.1 µM) | 32 µg/mL (≈ 31.1 µM) | 4 µg/mL (≈ 3.88 µM) | 8 µg/mL (≈ 7.76 µM) | 32 µg/mL (≈ 31.1 µM) | 8 µg/mL (≈ 7.76 µM) |  |
| CC[C@H]1OC(=O)[C@H](C)[C@@H](O[C@H]2C[C@@](C)(OC)[C@@H](O)[C@H](C)O2)[C@H](C)[C@@H](O[C@@H]2O[C@H](C)C[C@H](N(C)C)[C@H]2O)[C@](C)(O)C[C@@H](C)CN(CCCN(CCC#N)C(=S)NCc2ccccc2)[C@H](C)[C@@H](O)[C@]1(C)O | 1 µg/mL (≈ 1.01 µM) | ≤ 0.125 µg/mL | 16 µg/mL (≈ 16.1 µM) | 64 µg/mL (≈ 64.4 µM) | ≤ 0.125 µg/mL | 16 µg/mL (≈ 16.1 µM) | 8 µg/mL (≈ 8.05 µM) | 1 µg/mL (≈ 1.01 µM) | 4 µg/mL (≈ 4.02 µM) | 32 µg/mL (≈ 32.2 µM) | 16 µg/mL (≈ 16.1 µM) |  |
| CC[C@H]1OC(=O)[C@H](C)[C@@H](O[C@H]2C[C@@](C)(OC)[C@@H](O)[C@H](C)O2)[C@H](C)[C@@H](O[C@@H]2O[C@H](C)C[C@H](N(C)C)[C@H]2O)[C@](C)(O)C[C@@H](C)CN(CCCN(CCC#N)C(=S)NCCc2ccccc2)[C@H](C)[C@@H](O)[C@]1(C)O | 1 µg/mL (≈ 0.992 µM) | ≤ 0.125 µg/mL | 32 µg/mL (≈ 31.7 µM) | 64 µg/mL (≈ 63.5 µM) | ≤ 0.125 µg/mL | 8 µg/mL (≈ 7.93 µM) | 16 µg/mL (≈ 15.9 µM) | 2 µg/mL (≈ 1.98 µM) | 4 µg/mL (≈ 3.97 µM) | 32 µg/mL (≈ 31.7 µM) | 16 µg/mL (≈ 15.9 µM) |  |
| CC[C@H]1OC(=O)[C@H](C)[C@@H](O[C@H]2C[C@@](C)(OC)[C@@H](O)[C@H](C)O2)[C@H](C)[C@@H](O[C@@H]2O[C@H](C)C[C@H](N(C)C)[C@H]2O)[C@](C)(O)C[C@@H](C)CN(CCCNC(=O)Nc2cccc3ccccc23)[C@H](C)[C@@H](O)[C@]1(C)O | 0.5 µg/mL (≈ 0.52 µM) | ≤ 0.125 µg/mL | 4 µg/mL (≈ 4.16 µM) | > 64 µg/mL | ≤ 0.125 µg/mL | 2 µg/mL (≈ 2.08 µM) | 4 µg/mL (≈ 4.16 µM) | 0.5 µg/mL (≈ 0.52 µM) | 1 µg/mL (≈ 1.04 µM) | 4 µg/mL (≈ 4.16 µM) | 8 µg/mL (≈ 8.32 µM) | 1.98 h |
| CC[C@H]1OC(=O)[C@H](C)[C@@H](O[C@H]2C[C@@](C)(OC)[C@@H](O)[C@H](C)O2)[C@H](C)[C@@H](O[C@@H]2O[C@H](C)C[C@H](N(C)C)[C@H]2O)[C@](C)(O)C[C@@H](C)CN(CCCN(CCC#N)C(=O)Nc2ccc3ccccc3c2)[C@H](C)[C@@H](O)[C@]1(C)O | 1 µg/mL (≈ 0.986 µM) | ≤ 0.125 µg/mL | 16 µg/mL (≈ 15.8 µM) | 32 µg/mL (≈ 31.5 µM) | ≤ 0.125 µg/mL | 16 µg/mL (≈ 15.8 µM) | 8 µg/mL (≈ 7.89 µM) | 1 µg/mL (≈ 0.986 µM) | 2 µg/mL (≈ 1.97 µM) | 16 µg/mL (≈ 15.8 µM) | 32 µg/mL (≈ 31.5 µM) |  |
| CC[C@H]1OC(=O)[C@H](C)[C@@H](O[C@H]2C[C@@](C)(OC)[C@@H](O)[C@H](C)O2)[C@H](C)[C@@H](O[C@@H]2O[C@H](C)C[C@H](N(C)C)[C@H]2O)[C@](C)(O)C[C@@H](C)CN(C)[C@H](C)[C@@H](O)[C@]1(C)O [AZITHROMYCIN] | 0.5 µg/mL (≈ 0.668 µM) | ≤ 0.125 µg/mL | 8 µg/mL (≈ 10.7 µM) | 64 µg/mL (≈ 85.4 µM) | ≤ 0.125 µg/mL | 8 µg/mL (≈ 10.7 µM) | 4 µg/mL (≈ 5.34 µM) | ≤ 0.125 µg/mL | 1 µg/mL (≈ 1.34 µM) | 8 µg/mL (≈ 10.7 µM) | 2 µg/mL (≈ 2.67 µM) |  |
